ChEMBL document CHEMBL1124258, “(Imidazo[1,2-a]pyrimidin-2-yl)phenylmethanones and related compounds as potential nonsedative anxiolytics” (J Med Chem, 1988)

Columns and labels:
[1] = target: GABA-A receptor; anion channel; assay: Inhibition of 0.6 nM [3H]flunitrazepam binding to GABA-A central benzodiazepine receptor of rat forebrain membrane
Summary of the method: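 Rat forebrain membranes with [3H]flunitrazepam at 0.6 nM, modified Squires–Braestrup method. IC50 (nM) read from displacement curves of at least four concentrations, each in triplicate.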

[2] = organism: Rattus norvegicus; assay: Minimum Effective Dose (MED) was measured using Food-Conflict test in rats; format: functional; details: read-out: MED
Summary of the method: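 Male Lister rats on alternating schedule: five 4-min FI30 unpunished and 3-min FR5 punished components (food-motivated). Oral dosing, first at 50 mg/kg in four rats, then at decreasing doses if active until the minimum effective dose was reached.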

[3] = organism: Mus musculus; assay: Muscle relaxation in mice by using Pull-Up test; format: functional
[4] = organism: Mus musculus; assay: Sedative/muscle relaxant effect in mice by using Rotating-Drum test; format: functional
Summary of the method: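 Male CD-1 mice were placed on a rotating drum (3 cm diameter, 16 rev/min) 1 h after dosing. Mean time on the drum for groups of 10 was expressed as a percentage of the control group mean.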

[5] = system: Mus musculus; assay: Anticonvulsant activity in CD-1 mice with 120 mg/kg of leptazol; format: functional
Summary of the method: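 Male CD-1 mice challenged with leptazol at 120 mg/kg, following Everett and Richards. ED50 (mg/kg po) with 95% confidence limits by Litchfield–Wilcoxon where the doses allowed.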

[6] = organism: Rattus norvegicus; assay: Minimum Effective Dose(MED was measured by using Licking-Conflict test in rats; format: functional; details: read-out: MED
Summary of the method: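 Rats trained to stable suppression of drinking at tone onset. Each session had 1 min unpunished drinking, then a tone lasting through a 3-min punished period.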

Compound	IC50 [1] [nM]	minimal effective dose [2] [mg/kg]	ED50 [3] [mg/kg]	ED50 [4] [mg/kg]	ED50 [5] [mg/kg]	minimal effective dose [6] [mg/kg]
CCCCc1c(OC)nc2nc(C(=O)c3ccccc3)cn2c1CC	34	10	–	–	–	–
CCCCc1cc(OC)nc2nc(C(=O)c3ccccc3)cn12	340	10	–	–	–	–
CCc1cc(OC)nc2nc(C(=O)c3ccccc3)cn12	295	2	–	–	–	–
COc1ccc(C(=O)c2cn3c(cc(OC)c4ccccc43)n2)cc1	37	> 50	–	–	–	–
CCCC(=O)c1cn2c(cc(OC)c3cc(CC)ccc32)n1	535	20	–	–	–	–
CCCCc1ccc2c(c1)c(OC)cc1nc(C(=O)c3ccccc3)cn12	25	10	–	–	–	–
CCOc1nc2nc(C(=O)c3ccccc3)cn2c2c1CSCC2	> 10000	> 50	–	–	–	–
CCCc1c(SC)nc2nc(C(=O)c3ccccc3)cn2c1CC	47	10	–	–	–	–
CCc1c(SC)nc2nc(C(=O)c3ccccc3)cn2c1C	12	2	200	100	12.5	2
CSc1nc2nc(C(=O)c3ccccc3)cn2c2c1CCC(C)C2 (stereo not given)	76	50	–	–	–	–
C=CCc1c(OC)nc2nc(C(=O)c3ccccc3)cn2c1CC	42	10	–	–	–	–
CCCc1c(OC)nc2nc(C(=O)c3ccccc3)cn2c1CC	34	10	–	–	–	–
COc1nc2nc(C(=O)c3ccccc3)cn2c2c1CSCC2	185	20	–	–	–	–
CSc1cc(C)n2cc(C(=O)c3ccccc3)nc2n1	190	5	–	–	–	–
COc1nc2nc(C(=O)c3ccccc3)cn2c2c1CCC(C)C2 (stereo not given)	135	10	–	–	–	–
CSc1nc2nc(C(=O)c3ccccc3)cn2c2c1CSCC2	24	50	–	–	–	–
CCOc1nc2nc(C(=O)c3ccccc3)cn2c2c1CCCCC2	4000	5	–	–	–	–
O=C(Nc1nccs1)c1cn2c(n1)sc1ccccc12	> 10	–	–	–	–	–
CCc1ccc2c(c1)sc1nc(C(=O)c3ccccc3)cn12	740	–	–	–	–	–
CCC(=O)c1cn2c(cc(OC)c3cc(CC)ccc32)n1	135	10	–	–	–	–
CCOC(=O)N1Cc2c(OC)nc3nc(C(=O)c4ccccc4)cn3c2C1	10000	50	–	–	–	–
COc1cc2nc(C(=O)c3ccccc3)cn2c2ccc(F)cc12	20	10	–	–	–	–
CCCc1ccc2c(c1)c(OC)cc1nc(C(=O)c3ccccc3)cn12	16	2	–	–	–	–

Compound	IC50 [1] [nM]	minimal effective dose [2] [mg/kg]	ED50 [3] [mg/kg]	ED50 [4] [mg/kg]	ED50 [5] [mg/kg]	minimal effective dose [6] [mg/kg]
CCc1ccc2c(c1)c(OC)cc1nc(C(=O)c3ccccc3)cn12	14	5	640	22.5	3.2	2
CCCOC(=O)c1cn2c(n1)sc1ccccc12	470	–	–	–	–	–
COc1nc2nc(C(=O)c3ccccc3)cn2c(C)c1CC1CC1	30	10	–	–	–	–
CCCc1c(OC)nc2nc(C(=O)c3ccccc3)cn2c1C	85	5	100	100	200	5
O=C(Nc1cccc(Cl)c1)c1cn2c(n1)sc1ccccc12	> 10000	–	–	–	–	–
COc1cc2nc(C(=O)c3cccs3)cn2c2ccccc12	24	> 50	–	–	–	–
CSc1nc2nc(C(=O)c3ccccc3)cn2c2c1CCCC2	9	10	–	–	–	–
COc1nc2nc(C(=O)c3ccccc3)cn2c2c1CSC2	430	> 50	–	–	–	–
C=CCc1c(OC)nc2nc(C(=O)c3ccccc3)cn2c1C	45	5	–	100	54	10
COc1nc2nc(C(=O)c3ccccc3)cn2c(C)c1OC	1000	5	–	–	–	–
CC(C)OC(=O)c1cn2c(n1)sc1ccccc12	160	–	–	–	–	–
CCc1ccc2c(c1)c(OC)cc1nc(C(C)=O)cn12	1300	20	–	–	–	–
CCOc1nc2nc(C(=O)c3ccccc3)cn2c2c1CCCC2	2000	> 50	–	–	–	–
COc1nc2nc(C(=O)c3ccccc3)cn2c2c1CCC2	200	20	–	–	–	–
CCc1cn2cc(C(=O)c3ccccc3)nc2nc1OC	1500	5	–	–	–	–
COc1cc2nc(C(=O)c3ccccc3)cn2c2ccc(C(C)C)cc12	10	5	–	–	–	–
CCOC(=O)Cc1cn2c(n1)sc1ccccc12	> 10	–	–	–	–	–
C=CCc1c(SC)nc2nc(C(=O)c3ccccc3)cn2c1C	8	5	–	–	–	–
COc1cc2nc(C(=O)c3ccccc3)cn2c2ccc(C)cc12	21	5	–	–	–	–
O=C(O)c1cn2c(n1)sc1ccccc12	> 10	–	–	–	–	–
CCCCc1c(OC)nc2nc(C(=O)c3ccccc3)cn2c1C	42	2	–	–	–	–
CCc1ccc2c(c1)c(OC)c(C)c1nc(C(=O)c3ccccc3)cn12	7	2	–	–	–	–
COc1cc2nc(C(=O)c3ccccc3)cn2c2ccccc12	57	5	–	–	–	–

Compound	IC50 [1] [nM]	minimal effective dose [2] [mg/kg]	ED50 [3] [mg/kg]	ED50 [4] [mg/kg]	ED50 [5] [mg/kg]	minimal effective dose [6] [mg/kg]
O=C(OC1CCCCC1)c1cn2c(n1)sc1ccccc12	7100	–	–	–	–	–
COc1cc2nc(C(=O)c3ccccc3)cn2c2cc(C)c(C)cc12	100	5	–	–	–	–
CSc1nc2nc(C(=O)c3ccccc3)cn2c2c1CCC2	35	2	–	–	–	–
CCc1c(OC)nc2nc(C(=O)c3ccccc3)cn2c1CC	107	2	–	–	–	–
CCc1ccc2c(c1)c(OC)c(CC)c1nc(C(=O)c3ccccc3)cn12	135	20	–	–	–	–
COC(=O)c1cn2c(n1)sc1ccccc12	60	–	–	–	–	–
CCOC(=O)c1cn2c(n1)sc1ccccc12	120	–	–	–	–	–
O=C(OCc1ccccc1)c1cn2c(n1)sc1ccccc12	50	–	–	–	–	–
CCSc1nc2nc(C(=O)c3ccccc3)cn2c2c1CCC2	1850	50	–	–	–	–
CCOC(=O)c1cn2c(n1)sc1cc(CC)ccc12	4000	–	–	–	–	–
COc1nc2nc(C(=O)c3ccccc3)cn2c2c1CCCC2	61	5	500	200	100	5
CCCc1cc(OC)nc2nc(C(=O)c3ccccc3)cn12	535	1	–	–	–	–
CC1(C)COC(c2cn3c(n2)sc2ccccc23)=N1	> 10000	–	–	–	–	–
O=C(c1ccccc1)c1cn2c(n1)sc1ccccc12	85	–	–	–	–	–
COc1nc2nc(C(=O)c3ccccc3)cn2c2c1CCCCC2	125	10	–	–	–	–
COc1cc(C)n2cc(C(=O)c3ccccc3)nc2n1	800	5	–	–	–	–
CCOc1nc2nc(C(=O)c3ccccc3)cn2c2c1CCC2	> 10000	50	–	–	–	–
COc1cc2nc(C(=O)c3ccc(C)cc3)cn2c2ccccc12	19	> 50	–	–	–	–
CCc1ccc2c(c1)c(OC)cc1nc(C(=O)c3ccccn3)cn12	9	5	–	–	–	–
CCCc1cc(SC)nc2nc(C(=O)c3ccccc3)cn12	89	10	–	–	–	–
COc1cc2nc(C(=O)c3ccc(Cl)cc3)cn2c2ccccc12	96	> 50	–	–	–	–
CNC1=Nc2ccc(Cl)cc2C(c2ccccc2)=[N+]([O-])C1 [CHLORDIAZEPOXIDE]	–	5	16	6.8	1.9	2
CCc1c(OC)nc2nc(C(=O)c3ccccc3)cn2c1C [DIVAPLON]	56	2	200	200	21	2
